Rows were chosen to be rich in hits. Some 1.9% of all compounds tested hit in one or more screens of this group.
LEDGF integ inh: blocks HIV-1 LEDGF/p75-dependent DNA integration; inhibition, % at 3.7 µM; TR-FRET IN-LEDGF/p75 DNA integration, Eu/Cy5; hit rate 0.64% among 370,000; AID 743269;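 active = inhibition above the screen-wide mean plus 3 SD, cut at about 13% in these data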;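 also: signal is the Cy5 over europium emission ratio at 671 and 618 nm; 0% = plate median of compound wells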
TDP2 inh: TDP2 (human) inhibition, absorbance primary screen; O95551; recombinant TDP2, T5PNP hydrolysis, p-nitrophenol absorbance 415 nm; inhibition, % at 12.8 µM; hit rate 0.34% among 370,000;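 active = inhibition above the mean of all tested compounds plus 3 SD, set per campaign, cut at about 25% in these data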;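 also: 0% = DMSO with enzyme and 100% = buffer with substrate but no TDP2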
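Material: recombinant human TDP2; quantity: TDP2 enzyme at 120 nM final; medium: Tris-HCl pH 7.5 with MgCl2; compound: single concentration, 12.8 µM nominal, with 1% DMSO; incubation: 2 h enzyme incubation at 37 °C; signal: epi absorbance; measure: percent inhibition; benchmarks: high control without enzyme, low control DMSO plus TDP2; repeats: singlicate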
Rin1-Abl PPI inh: blocks binding of human Rin1 to Abl; P00519+Q13671; TR-FRET Rin1/Abl binding, biochemical; inhibition, % at 7.35 µM; hit rate 0.4% among 360,000; AID 588664; in the data active = inhibition above about 5%, passing the limit was not always enough
MBD2 inh: inhibitors of human MBD2 binding to methylated oligonucleotide | AID 686964 | inhibition, % at 4.4 µM | TR-FRET | hit rate 0.31% among 370,000; in the data active = inhibition above about 13%
UHRF1 binding: UHRF1 methyl-DNA binding inhibition; Q96T88; UHRF1 binding to methylated oligo, TR-FRET; inhibition, % at 4.4 µM; hit rate 0.75% among 370,000; in the data active = inhibition above about 21%;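 also: UHRF1 SRA domain binding a hemimethylated CpG hairpin DNA probe; 0% = median of test compound wells and 100% = reference inhibitor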
Rin1 Abl conf: Rin1-Abl interaction inhibition confirmation; inhibition, % at 7.35 µM; TR-FRET Rin1-Abl binding, purified proteins; hit rate 49% among 1,300; AID 602124; shares compounds with Rin1-Abl PPI inh
GFP quench: quenches GFP fluorescence, counter-screen for Rin1-Abl inhibitors; shares compounds with Rin1-Abl PPI inh; inhibitors/quenchers counterscreen; inhibition, % at 6.75 µM; hit rate 8.5% among 1,300;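 also: ABL1-eGFP fusion protein alone without its partner RIN1-SBP; 0% = protein with vehicle and 100% = wells lacking protein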
GFP quench dose: counter-screen for Rin1-Abl inhibitors: GFP quenchers, dose response; shares compounds with Rin1-Abl PPI inh; GFP fluorescence interference/quenching counterscreen; IC50, µM; 230 tested, under 10 active; AID 602182; call rule not given here;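 also: ABL1-eGFP fusion protein alone without its RIN1 binding partner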
UHRF1 ctr MBD2: UHRF1 methyl-oligo binding inhibition as MBD2 counter-screen. shares compounds with MBD2 inh. UHRF1 binding to methylated oligonucleotide, TR-FRET. inhibition, % at 4.4 µM. hit rate 25% among 1,000; in the data active = inhibition above about 21%;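 also: UHRF1 SRA domain binding a labeled hemimethylated CpG hairpin DNA; 0% = vehicle only and 100% = reference inhibitor with vehicle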
MBD2 DBD conf: MBD2-DBD methyl-DNA binding inhibition, TR-FRET confirmation. shares compounds with MBD2 inh. TR-FRET MBD2-DBD binding to methylated oligonucleotide. inhibition, % at 4.4 µM. hit rate 26% among 1,000. AID 720531; in the data active = inhibition above about 14%
TDP2 confirm: confirmation of human TDP2 inhibitors. shares compounds with TDP2 inh. recombinant human TDP2, absorbance read-out. inhibition, % at 12.8 µM. hit rate 22% among 1,100; in the data active = inhibition above about 25%;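 also: 0% = vehicle with enzyme and 100% = no enzyme buffer only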
An asterisk follows results filed as active. Rule as the data show it, unless noted: active = inhibition above about 6.5%; inactive = the rest.

What do the screens show for `O=C(Nc1c(-c2ccc3c(c2)OCO3)[nH][nH]c1=O)c1ccccc1`?
LEDGF integ inh: 7; TDP2 inh: 68*; Rin1-Abl PPI inh: 24*; MBD2 inh: 1; UHRF1 binding: 9; Rin1 Abl conf: 9.0*; GFP quench: 0; TDP2 confirm: 71*

How did Cc1ccc(S(=O)(=O)N2CCCCC2)cc1NC(=O)COC(=O)CN1C(=O)NC2(CC(C)CC(C)(C)C2)C1=O (configuration not stated) do in these assays?
LEDGF integ inh: -2; TDP2 inh: 3; Rin1-Abl PPI inh: 5; MBD2 inh: 2; UHRF1 binding: 7

Results for CC(C)COc1ccc(-c2csc(N3CCC(C(N)=O)CC3)n2)cc1 ?
LEDGF integ inh: 1; TDP2 inh: -7; MBD2 inh: 1; UHRF1 binding: -1

What do the screens show for `COc1cc(OC)c(-c2c3cc(O)c(=O)cc-3oc3cc(O)c(O)cc23)cc1OC`?
LEDGF integ inh: 84*; TDP2 inh: -5; Rin1-Abl PPI inh: 62*; MBD2 inh: 15*; UHRF1 binding: -3; Rin1 Abl conf: 73*; GFP quench: -124; GFP quench dose: >68; UHRF1 ctr MBD2: -38; MBD2 DBD conf: -10

What do the screens show for `O=c1c(O)cccc2cc(O)c(O)c(O)c12`?
LEDGF integ inh: 88*; TDP2 inh: 28*; Rin1-Abl PPI inh: 43*; MBD2 inh: 87*; UHRF1 binding: 94*; Rin1 Abl conf: 39*; GFP quench: 33*; UHRF1 ctr MBD2: 94*; MBD2 DBD conf: 91*; TDP2 confirm: 17

How did Cc1ccc(C)c(-n2c3nc(=O)n(C)c(=O)c-3cc3ccccc32)c1 do in these assays?
LEDGF integ inh: -4; TDP2 inh: -7; Rin1-Abl PPI inh: -6; MBD2 inh: 1; UHRF1 binding: 0

What do the screens show for `CCCCn1c(NC(=O)c2ccccc2)c(C#N)c2nc3ccccc3nc21`?
LEDGF integ inh: 6; TDP2 inh: 84*; Rin1-Abl PPI inh: 12*; MBD2 inh: 24*; UHRF1 binding: 18; Rin1 Abl conf: 6; GFP quench: 2; UHRF1 ctr MBD2: -1; MBD2 DBD conf: 17*; TDP2 confirm: 85*

Results for Cc1ccc(C(C[N+](=O)[O-])c2c(C)[nH]n(-c3ccccc3)c2=O)cc1 (configuration not stated) ?
LEDGF integ inh: 2; TDP2 inh: 34*; Rin1-Abl PPI inh: 6.0*; MBD2 inh: -2; UHRF1 binding: -2; Rin1 Abl conf: 2; GFP quench: -1; TDP2 confirm: 32*

What do the screens show for `Cc1ccccc1N1CC(C(=O)Nc2ccc(S(=O)(=O)N3CCCCC3)cc2)CC1=O` (configuration not stated)?
LEDGF integ inh: 4; TDP2 inh: 25*; Rin1-Abl PPI inh: 7.7*; MBD2 inh: 1; UHRF1 binding: 1; Rin1 Abl conf: 7.5*; GFP quench: -2; TDP2 confirm: 4

How did COC(=O)[C@@]12C[C@@H](CC(=O)NCc3ccc(C)o3)C(=O)N(Cc3cccc4ccccc34)C1=CCC(C)(C)C2 do in these assays?
LEDGF integ inh: 3; TDP2 inh: -2; MBD2 inh: -7; UHRF1 binding: 0

Screens: PubChem BioAssay, The Scripps Research Institute Molecular Screening Center
